The source made the active and inactive calls. The calls are words filed in the database; no cut-off is given here.
Key:
NCI-H460 = assay: Antiproliferative activity against human NCI-H460 cells after 72 hrs; settings: NCI-H460, 72 h
HL-60 = assay: Antiproliferative activity against human HL60 cells after 72 hrs by trypan blue test; format: functional, cell-based; settings: HL-60, 72 h
Procedure, shortened: (§1)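 HeLa (Ham's F-12, 10% heat-inactivated FCS) or HL-60 (RPMI 1640, 15% heat-inactivated FCS), both with penicillin/streptomycin/amphotericin; 4 · 10⁴ cells/well seeded in duplicate, 72 h drug exposure. Viability by Trypan blue; IC50 = concentration giving 50% reduction in cell number versus untreated controls.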

HeLa [1] = assay: Antiproliferative activity against human HeLa cells after 72 hrs by trypan blue test; format: functional, cell-based
Procedure, shortened: as §1

HeLa [2] = assay: Induction of apoptosis in human HeLa cells assessed as DNA fragmentation at 100 uM after 24 hrs; format: functional, cell-based
Procedure, shortened: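 HeLa cells (5 · 10⁵) incubated 24 h at 37 °C, medium replaced, test agent added; solvent-only controls. After 24 h, DNA extracted, dissolved in TE (10 mM Tris pH 8, 1 mM EDTA), run on 1% agarose, ethidium bromide-stained and imaged under UV; cisplatin as positive control.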

Homo sapiens [3] = species on record: Homo sapiens; assay: Inhibition of human recombinant topoisomerase 2 assessed as relaxation of supercoiled pBR322 plasmid DNA at 10 to 50 uM
Homo sapiens [4] = species on record: Homo sapiens; assay: Inhibition of human recombinant topoisomerase 2 assessed as relaxation of supercoiled pBR322 plasmid DNA at 50 uM

Q: What does the source list for `Cn1cc2c3c1C(=O)C(NCCc1c[nH]c4ccc(F)cc14)=CC3=NCC2`?
A: IC50 (NCI-H460): 5.5 µM; IC50 (HL-60): > 20 µM; IC50 (HeLa [1]): > 20 µM

Q: Which IC50 (NCI-H460) does the source give for `Cn1cc2c3c1C(=O)C(NCCc1c[nH]c4ccc(O)cc14)=CC3=NCC2` here?
A: The IC50 was > 40 µM.

Q: Which IC50 (NCI-H460) does the source give for `COc1cc2c3c(cn(C)c3c1OC)CCN2` here?
A: Its IC50 is > 60 µM.

Q: With `Cn1cc2c3c1C(=O)C(NCc1ccccc1)=CC3=NCC2` as the molecule, how does the IC50 (NCI-H460) read?
A: The IC50 was > 40 µM.

Q: Which IC50 (NCI-H460) does the source give for `Cn1cc2c3c1C(=O)C(NCCc1ccc(O)cc1)=CC3=NCC2` [MAKALUVAMINE K] here?
A: Its IC50 is 10.8 µM.

Q: What about the IC50 (HL-60) of the same molecule?
A: Its IC50 is 6.9 µM.

Q: What about the IC50 (HeLa [1]) of the same molecule?
A: The IC50 was 4.9 µM.

Q: What about the Activity (HeLa [2]) of the same molecule?
A: Its Activity is “Active”.

Q: With `COC1=CC2=NCCc3cn(C)c(c32)C1=O` as the molecule, how does the IC50 (NCI-H460) read?
A: The IC50 was 9 µM.

Q: And the IC50 (HL-60)?
A: Its IC50 is > 20 µM.

Q: What about the IC50 (HeLa [1]) of the same molecule?
A: Its IC50 is > 20 µM.

Q: Which results are given for `Cn1cc2c3c1C(=O)C1=C(NCCS1)C3=NCC2`?
A: IC50 (NCI-H460): 0.96 µM; IC50 (HL-60): 2.7 µM; IC50 (HeLa [1]): 1.9 µM; Activity (Homo sapiens [3]): Active

Q: Which IC50 (NCI-H460) does the source give for `COc1cc2c3c(cn(C=O)c3c1OC)CCN2C=O` here?
A: The IC50 was > 60 µM.

Q: For `COc1ccc2[nH]cc(CCNC3=CC4=NCCc5cn(C)c(c54)C3=O)c2c1`, which IC50 (NCI-H460) is on record?
A: Its IC50 is 8.8 µM.

Q: For `COc1cc2c3c(cn(C)c3c1OC)CCN2C=O`, which IC50 (NCI-H460) is on record?
A: Its IC50 is > 60 µM.

Q: Which results are given for `Cn1cc2c3c1C(=O)C1=C(C3=NCC2)C2(C=CC(=O)C=C2)CCN1`?
A: IC50 (NCI-H460): 6.2 µM; IC50 (HL-60): 3.1 µM; IC50 (HeLa [1]): 5.5 µM; Activity (HeLa [2]): Active

Q: How did the IC50 (NCI-H460) turn out when `C[C@H](NC1=CC2=NCCc3cn(C)c(c32)C1=O)c1ccccc1` was run?
A: The IC50 was 23 µM.

Q: `Cn1cc2c3c1C(=O)C(NCCc1c[nH]c4ccccc14)=CC3=NCC2` was tested. Which Activity (Homo sapiens [4]) did it give?
A: Its Activity is “Active”.

Q: What about the IC50 (NCI-H460) of the same molecule?
A: The IC50 was 2.12 µM.

Q: What about the IC50 (HL-60) of the same molecule?
A: Its IC50 is 7.8 µM.

Q: And the IC50 (HeLa [1])?
A: The IC50 was 4.1 µM.

Q: And the Activity (HeLa [2])?
A: The Activity was “Active”.

Q: For `COc1cc(NS(C)(=O)=O)ccc1Nc1c2ccccc2nc2ccccc12` [AMSACRINE], which IC50 (HL-60) is on record?
A: The IC50 was 0.0051 µM.

Q: And the IC50 (HeLa [1])?
A: Its IC50 is 0.012 µM.

Q: Which IC50 (NCI-H460) does the source give for `COc1cc2c3c(c[nH]c3c1OC)CCN2C=O` here?
A: The IC50 was > 60 µM.

Q: Which IC50 (NCI-H460) does the source give for `COc1cccc2c1C(=O)c1c(O)c3c(c(O)c1C2=O)C[C@@](O)(C(=O)CO)C[C@@H]3O[C@H]1C[C@H](N)[C@H](O)[C@H](C)O1` [DOXORUBICIN] here?
A: The IC50 was 0.028 µM.

Q: For `COc1ccc(CCNC2=CC3=NCCc4cn(C)c(c43)C2=O)cc1`, which IC50 (NCI-H460) is on record?
A: The IC50 was > 40 µM.

Q: Which results are given for `COc1cc2c3c(c1OC)N(C=O)C(OC)C3CCN2C=O` (stereo not drawn)?
A: IC50 (NCI-H460): 7.7 µM; IC50 (HL-60): > 20 µM; IC50 (HeLa [1]): > 20 µM

— ChEMBL document CHEMBL1142288, “Synthesis and biological evaluation of pyrroloiminoquinone derivatives” (Bioorg Med Chem, 2008)
